ChEMBL document CHEMBL3808334, “Synthesis and in vitro evaluation of novel triazine analogues as anticancer agents and their interaction studies with bovine serum albumin” (Eur J Med Chem, 2016)

Columns and labels:
Type in all cases: functional
SN12C = experiment: Growth inhibition of human SN12C cells assessed as cell growth at 10^-6 M incubated for 48 hrs by sulforhodamine B assay; conditions: read-out: Activity
[1] = Growth inhibition of human DU145 cells assessed as cell growth at 10^-4 M incubated for 48 hrs by sulforhodamine B assay; conditions: DU-145, 48 h, read-out: Activity
In short: (§1)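 Cells seeded at 5,000–40,000/well according to doubling time and preincubated 24 h at 37 °C, 5% CO2. Time-zero plates were TCA-fixed. DMSO concentrate was diluted in medium with 50 µg/ml gentamicin to give five concentrations (10-fold or ½ log steps), then exposed 48 h. Cells were TCA-fixed, stained with 0.4% SRB and read at 515 nm. Percent growth was taken against time-zero and control; GI50, TGI and LC50 derived.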

[2] = Growth inhibition of human HOP62 cells assessed as cell growth at 10^-8 M incubated for 48 hrs by sulforhodamine B assay; conditions: HOP-62, 48 h, read-out: Activity
[3] = Growth inhibition of human IGROV1 cells assessed as cell growth at 10 uM incubated for 48 hrs by sulforhodamine B assay; conditions: IGROV-1, 48 h, read-out: Activity
[4] = Growth inhibition of human OVCAR3 cells assessed as cell growth at 10 uM incubated for 48 hrs by sulforhodamine B assay; conditions: OVCAR-3, 48 h, read-out: Activity
EKVX = experiment: Growth inhibition of human EKVX cells assessed as cell growth at 10^-8 M incubated for 48 hrs by sulforhodamine B assay; conditions: read-out: Activity; in short: as §1
[5] = Growth inhibition of human SNB75 cells incubated for 48 hrs by sulforhodamine B assay; conditions: SNB-75, 48 h
In short: (§2)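 Cells were plated at 5,000–40,000 per well according to doubling time and preincubated 24 h at 37 °C in 5% CO2; time-zero plates were then TCA-fixed. Five concentrations (10-fold or ½-log dilutions, DMSO stock) were incubated 48 h. Cells were TCA-fixed, stained with 0.4% SRB and read at 515 nm. GI50 was taken where [(Ti−Tz)/(C−Tz)]×100 = 50.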

M14 = experiment: Growth inhibition of human M14 cells incubated for 48 hrs by sulforhodamine B assay; conditions: M14, 48 h; in short: as §2
KM12 = experiment: Growth inhibition of human KM12 cells assessed as cell growth at 10^-8 M incubated for 48 hrs by sulforhodamine B assay; conditions: KM12, 48 h, read-out: Activity
[6] = Growth inhibition of human HCT15 cells assessed as cell growth at 10^-7 M incubated for 48 hrs by sulforhodamine B assay; conditions: HCT-15, 48 h, read-out: Activity; in short: as §1
[7] = Growth inhibition of human SNB75 cells assessed as cell growth at 10^-4 M incubated for 48 hrs by sulforhodamine B assay; conditions: SNB-75, 48 h, read-out: Activity
[8] = Growth inhibition of human OVCAR5 cells assessed as cell growth at 10^-6 M incubated for 48 hrs by sulforhodamine B assay; conditions: OVCAR-5, 48 h, read-out: Activity
SK-MEL-28 [9] = experiment: Growth inhibition of human SK-MEL-28 cells assessed as cell growth at 10^-6 M incubated for 48 hrs by sulforhodamine B assay; conditions: SK-MEL-28, 48 h, read-out: Activity
[10] = Growth inhibition of human UACC62 cells assessed as cell growth at 10^-4 M incubated for 48 hrs by sulforhodamine B assay; conditions: UACC-62, 48 h, read-out: Activity
NCI-H226 = experiment: Growth inhibition of human NCI-H226 cells assessed as cell growth at 10^-6 M incubated for 48 hrs by sulforhodamine B assay; conditions: NCI-H226, 48 h, read-out: Activity
[11] = Growth inhibition of human SF539 cells assessed as cell growth at 10^-7 M incubated for 48 hrs by sulforhodamine B assay; conditions: SF-539, 48 h, read-out: Activity
Malme-3M = experiment: Growth inhibition of human MALME-3M cells assessed as cell growth at 10^-8 M incubated for 48 hrs by sulforhodamine B assay; conditions: read-out: Activity
[12] = Growth inhibition of human PC3 cells assessed as cell growth at 10^-6 M incubated for 48 hrs by sulforhodamine B assay; conditions: PC-3, 48 h, read-out: Activity
MDA-MB-468 = experiment: Growth inhibition of human MDA-MB-468 cells incubated for 48 hrs by sulforhodamine B assay; conditions: MDA-MB-468, 48 h; in short: as §2
SK-MEL-28 [13] = experiment: Growth inhibition of human SK-MEL-28 cells assessed as cell growth at 10^-7 M incubated for 48 hrs by sulforhodamine B assay; conditions: SK-MEL-28, 48 h, read-out: Activity
NCI-H522 = experiment: Growth inhibition of human NCI-H522 cells incubated for 48 hrs by sulforhodamine B assay; conditions: NCI-H522, 48 h; in short: as §2
[14] = Growth inhibition of human TK10 cells assessed as cell growth at 10^-5 M incubated for 48 hrs by sulforhodamine B assay; conditions: TK-10, 48 h, read-out: Activity
[15] = Growth inhibition of human COLO205 cells assessed as cell growth at 10^-5 M incubated for 48 hrs by sulforhodamine B assay; conditions: COLO 205, 48 h, read-out: Activity; in short: as §1
[16] = Growth inhibition of human PC3 cells assessed as cell growth at 10^-7 M incubated for 48 hrs by sulforhodamine B assay; conditions: PC-3, 48 h, read-out: Activity
[17] = Growth inhibition of human OVCAR3 cells assessed as cell growth at 10^-7 M incubated for 48 hrs by sulforhodamine B assay; conditions: OVCAR-3, 48 h, read-out: Activity
T47D = experiment: Growth inhibition of human T47D cells incubated for 48 hrs by sulforhodamine B assay; in short: as §2
[18] = Growth inhibition of human HCC2998 cells incubated for 48 hrs by sulforhodamine B assay; conditions: HCC 2998, 48 h; in short: as §1
[19] = Growth inhibition of human OVCAR3 cells assessed as cell growth at 10^-4 M incubated for 48 hrs by sulforhodamine B assay; conditions: OVCAR-3, 48 h, read-out: Activity
[20] = Growth inhibition of human HCC2998 cells assessed as cell growth at 10^-4 M incubated for 48 hrs by sulforhodamine B assay; conditions: HCC 2998, 48 h, read-out: Activity
[21] = read-out: LC50 (the source's name)
[22] = read-out: pLC50 (the source's name) (converted)

c1ccc2[nH]c(-c3ccc(Nc4nc(N5CCCCC5)nc(N5CCOCC5)n4)cc3)nc2c1
growth at 1 µM (SN12C): 100%
growth at 100 µM [1]: 8%
growth at 0.01 µM [2]: 96%
growth at 10 µM [3]: 51.3%
growth at 10 µM [4]: 10.9%
growth at 0.01 µM (EKVX): 93%
GI50 ([5]; read-out: GI50): 2.1 µM
CC50 [5, 21]: > 100 µM
TGI ([5]; read-out: TGI): 16.9 µM
GI50 ([5]; read-out: pGI50 (converted)): 2.09 µM
CC50 [5, 22]: > 100 µM
TGI ([5]; read-out: pTGI (converted)): 17 µM
GI50 (M14; read-out: GI50): 2.05 µM
CC50 (M14; [21]): 15.6 µM
TGI (M14; read-out: TGI): 4.72 µM
GI50 (M14; read-out: pGI50 (converted)): 2.04 µM
CC50 (M14; [22]): 15.5 µM
TGI (M14; read-out: pTGI (converted)): 4.68 µM
growth at 0.01 µM (KM12): 101%
growth at 0.1 µM [6]: 92%
growth at 100 µM [7]: -33%
growth at 1 µM [8]: 103%
growth at 1 µM (SK-MEL-28 [9]): 87%
growth at 100 µM [10]: -38%
growth at 1 µM (NCI-H226): 89%
growth at 0.1 µM [11]: 96%
growth at 0.01 µM (Malme-3M): 86%
growth at 1 µM [12]: 101%
GI50 (MDA-MB-468; read-out: GI50): 2.68 µM
CC50 (MDA-MB-468; [21]): > 100 µM
TGI (MDA-MB-468; read-out: TGI): 6.51 µM
GI50 (MDA-MB-468; read-out: pGI50 (converted)): 2.69 µM
CC50 (MDA-MB-468; [22]): > 100 µM
TGI (MDA-MB-468; read-out: pTGI (converted)): 6.46 µM
growth at 0.1 µM (SK-MEL-28 [13]): 100%
GI50 (NCI-H522; read-out: GI50): 2.36 µM
CC50 (NCI-H522; [21]): > 100 µM
TGI (NCI-H522; read-out: TGI): 6.22 µM
GI50 (NCI-H522; read-out: pGI50 (converted)): 2.34 µM
CC50 (NCI-H522; [22]): > 100 µM
TGI (NCI-H522; read-out: pTGI (converted)): 6.17 µM
growth at 10 µM [14]: -4%
growth at 10 µM [15]: -63%
growth at 0.1 µM [16]: 98%
growth at 0.1 µM [17]: 104%
GI50 (T47D; read-out: GI50): 1.96 µM
CC50 (T47D; [21]): > 100 µM
TGI (T47D; read-out: TGI): 4.58 µM
GI50 (T47D; read-out: pGI50 (converted)): 1.95 µM
CC50 (T47D; [22]): > 100 µM
TGI (T47D; read-out: pTGI (converted)): 4.57 µM
GI50 ([18]; read-out: GI50): 3.74 µM
CC50 [18, 21]: > 100 µM
TGI ([18]; read-out: TGI): > 100 µM
GI50 ([18]; read-out: pGI50 (converted)): 3.72 µM
CC50 [18, 22]: > 100 µM
TGI ([18]; read-out: pTGI (converted)): > 100 µM
growth at 100 µM [19]: -49%

c1ccc(-c2nc(Nc3ccc(-c4nc5ccccc5[nH]4)cc3)nc(N3CCOCC3)n2)cc1
growth at 1 µM (SN12C): 85%
growth at 100 µM [1]: -100%
growth at 0.01 µM [2]: 92%
growth at 10 µM [3]: -38.1%
growth at 10 µM [4]: -73.4%
growth at 0.01 µM (EKVX): 92%
GI50 ([5]; read-out: GI50): 1.64 µM
CC50 [5, 21]: 6.07 µM
TGI ([5]; read-out: TGI): 3.15 µM
GI50 ([5]; read-out: pGI50 (converted)): 1.62 µM
CC50 [5, 22]: 6.03 µM
TGI ([5]; read-out: pTGI (converted)): 3.16 µM
GI50 (M14; read-out: GI50): 1.34 µM
CC50 (M14; [21]): 6.3 µM
TGI (M14; read-out: TGI): 2.9 µM
GI50 (M14; read-out: pGI50 (converted)): 1.35 µM
CC50 (M14; [22]): 6.31 µM
TGI (M14; read-out: pTGI (converted)): 2.88 µM
growth at 0.01 µM (KM12): 98%
growth at 100 µM [20]: -48%
growth at 0.1 µM [6]: 92%
growth at 100 µM [7]: -90%
growth at 1 µM [8]: 112%
growth at 1 µM (SK-MEL-28 [9]): 82%
growth at 100 µM [10]: -75%
growth at 1 µM (NCI-H226): 117%
growth at 0.1 µM [11]: 93%
growth at 0.01 µM (Malme-3M): 106%
growth at 1 µM [12]: 92%
GI50 (MDA-MB-468; read-out: GI50): 2.13 µM
CC50 (MDA-MB-468; [21]): 9.03 µM
TGI (MDA-MB-468; read-out: TGI): 4.39 µM
GI50 (MDA-MB-468; read-out: pGI50 (converted)): 2.14 µM
CC50 (MDA-MB-468; [22]): 9.12 µM
TGI (MDA-MB-468; read-out: pTGI (converted)): 4.37 µM
growth at 0.1 µM (SK-MEL-28 [13]): 97%
GI50 (NCI-H522; read-out: GI50): 2.1 µM
CC50 (NCI-H522; [21]): 7.33 µM
TGI (NCI-H522; read-out: TGI): 3.92 µM
GI50 (NCI-H522; read-out: pGI50 (converted)): 2.09 µM
CC50 (NCI-H522; [22]): 7.41 µM
TGI (NCI-H522; read-out: pTGI (converted)): 3.89 µM
growth at 10 µM [14]: -87%
growth at 10 µM [15]: -73%
growth at 0.1 µM [16]: 106%
growth at 0.1 µM [17]: 98%
GI50 (T47D; read-out: GI50): 1.62 µM
CC50 (T47D; [21]): 9.02 µM
TGI (T47D; read-out: TGI): 3.82 µM
GI50 (T47D; read-out: pGI50 (converted)): 1.62 µM
CC50 (T47D; [22]): 9.12 µM
TGI (T47D; read-out: pTGI (converted)): 3.8 µM
GI50 ([18]; read-out: GI50): 1.9 µM
TGI ([18]; read-out: TGI): 3.99 µM
GI50 ([18]; read-out: pGI50 (converted)): 1.91 µM
TGI ([18]; read-out: pTGI (converted)): 3.98 µM
growth at 100 µM [19]: -100%
